Experimental data published in ChEMBL document CHEMBL4177642, “Cyclic perylene diimide: Selective ligand for tetraplex DNA binding over double stranded DNA” (Bioorg Med Chem, 2017).
Calls of active or inactive are those of the source. The rule behind the calls is not given here.

Assays:
[1] = system: Quadruplex DNA; assay: Binding affinity to human TA-core of telomeric sequence G-quadruplex DNA assessed as change in enthalpy at 100 uM in presence of Na+ by isothermal titration calorimetric method; assay type: nucleic-acid assay
In short: (§1)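 ITC at 25 °C: TA-core (10 μM in cell) annealed 95 °C 10 min, cooled 1.0 °C/min to 25 °C, in 50 mM AcOK-AcOH pH 5.5 (K+ lines) or AcONa-AcOH pH 5.5 (Na+ lines). Ligand at 100 μM in same buffer injected repeatedly (1.96 μL each). Solutions degassed 10 min; data fitted to an independent-site model.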

[2] = system: Quadruplex DNA; assay: Binding affinity to human TA-core of telomeric sequence G-quadruplex DNA assessed as change in enthalpy at 100 uM in presence of K+ by isothermal titration calorimetric method; assay type: nucleic-acid assay; in short: as §1
[3] = system: Calf thymus DNA; assay: Binding affinity to calf thymus duplex DNA assessed as change in the intensities of positive band formation at 250 nm up to 10 uM by CD spectroscopic method; assay type: ADME, nucleic-acid assay, Bos taurus; conditions: cattle, 0.25 µM
[4] = system: Quadruplex DNA; assay: Binding affinity to human TA-core of telomeric sequence G-quadruplex DNA assessed as isosbestic point at 5 uM in presence of 100 mM KCl by UV-vis spectrophotometric analysis; assay type: nucleic-acid assay
In short: (§2)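 Absorption spectra at 25 °C of 5.0 μM ligand in 50 mM Tris-HCl pH 7.4, 0.10 M KCl, titrated with TA-core (0–15.7 μM) or CT-DNA (0–323.4 μM; concentration in base pairs).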

[5] = Binding affinity to 27-mer DNA hairpin (unknown origin) at 100 uM in presence of Na+ by isothermal titration calorimetric method
[6] = Inhibition of telomerase (unknown origin) by TRAP assay; parameters: species or system Homo sapiens
In short: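 TRAP with a TRAPeze kit, using positive-control cell lysate (250 cells per reaction). Extension 30 °C 1 h, then 35 PCR cycles. Products run on 12.5% PAGE, GelStar-stained and analyzed per kit.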

[7] = system: Quadruplex DNA; assay: Binding affinity to human TA-core of telomeric sequence G-quadruplex DNA assessed as stabilization of antiparallel structure formation up to 4.5 uM in presence of Na+ by CD spectroscopic method; assay type: nucleic-acid assay
[8] = system: Quadruplex DNA; assay: Binding affinity to human TA-core of telomeric sequence G-quadruplex DNA assessed as stabilization of antiparallel G-quadruplex structure by measuring increase in intensities of negative band at 240 nanometer up to 7.5 uM in presence of K+ by CD spectroscopic method; assay type: nucleic-acid assay
[9] = system: Quadruplex DNA; assay: Binding affinity to human TA-core of telomeric sequence G-quadruplex DNA assessed as change in entropy at 100 uM in presence of K+ by isothermal titration calorimetric method; assay type: nucleic-acid assay; in short: as §1
[10] = system: Calf thymus DNA; assay: Binding affinity to calf thymus duplex DNA assessed as change in the intensities of negative band formation at 280 nm up to 10 uM in presence of Na+ by CD spectroscopic method; assay type: ADME, nucleic-acid assay, Bos taurus; conditions: cattle, 0.28 µM
[11] = system: DNA; assay: Binding affinity to Escherichia coli pUC19 duplex DNA assessed as unwinding of supercoiled DNA up to 40 uM after 1 hr in presence of human topoisomerase-1 by agarose gel electrophoresis; assay type: ADME, nucleic-acid assay
In short: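 pUC19 plasmid (0.025 μg/μL) preincubated 5 min at 37 °C with human Topo I (0.25 units/μL, 0.01% BSA) in 35 mM Tris-HCl pH 8.0, 72 mM KCl, 5 mM MgCl2, 5 mM DTT, 5 mM spermidine. Ligand then added and incubated 1 h at 37 °C. Stopped with SDS, proteinase K digested, phenol/chloroform extracted, run on 1% agarose, GelStar-stained.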

[12] = system: Quadruplex DNA; assay: Binding affinity to human TA-core of telomeric sequence G-quadruplex DNA assessed as hyperchromic shift at 550 nanometer at 5 uM in presence of 100 mM KCl by UV-vis spectrophotometric analysis relative to control; assay type: nucleic-acid assay; in short: as §2
[13] = system: Calf thymus DNA; assay: Binding affinity to calf thymus duplex DNA assessed as isosbestic point at 5 uM by UV-vis spectrophotometric analysis; assay type: ADME, nucleic-acid assay, Bos taurus; conditions: cattle; in short: as §2
[14] = system: Quadruplex DNA; assay: Binding affinity to human TA-core of telomeric sequence G-quadruplex DNA assessed as stabilization of antiparallel structure formation up to 5 equiv by CD spectroscopic method; assay type: nucleic-acid assay
[15] = system: Quadruplex DNA; assay: Binding affinity to human TA-core of telomeric sequence G-quadruplex DNA assessed as stabilization of antiparallel G-quadruplex structure by measuring increase in intensities of positive band at 290 nanometer up to 7.5 uM in presence of K+ by CD spectroscopic method; assay type: nucleic-acid assay
[16] = system: Calf thymus DNA; assay: Binding affinity to calf thymus duplex DNA assessed as red shift at 500 nanometer at 5 uM in presence of 100 mM KCl by UV-vis spectrophotometric analysis; assay type: ADME, nucleic-acid assay, Bos taurus; conditions: cattle; in short: as §2
[17] = system: Calf thymus DNA; assay: Binding affinity to calf thymus duplex DNA assessed as change in the intensities of negative band formation at 280 nm up to 10 uM by CD spectroscopic method; assay type: ADME, nucleic-acid assay, Bos taurus; conditions: cattle, 0.28 µM
[18] = system: Calf thymus DNA; assay: Binding affinity to calf thymus duplex DNA assessed as change in the intensities of negative band formation at 280 nm up to 10 uM in presence of K+ by CD spectroscopic method; assay type: ADME, nucleic-acid assay, Bos taurus; conditions: cattle, 0.28 µM
[19] = system: Calf thymus DNA; assay: Binding affinity to calf thymus duplex DNA assessed as change in the intensities of positive band formation at 250 nm up to 10 uM in presence of K+ by CD spectroscopic method; assay type: ADME, nucleic-acid assay, Bos taurus; conditions: cattle, 0.25 µM
[20] = system: Quadruplex DNA; assay: Binding affinity to human TA-core of telomeric sequence G-quadruplex DNA assessed as change in melting temperature at 1.5 uM in presence of K+ by spectrophotometric analysis; assay type: nucleic-acid assay
In short: (§3)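 Melting of 1.5 μM TA-core followed by CD at 288 nm in 50 mM Tris-HCl pH 7.4 with 20 mM KCl or 20 mM NaCl. Run without or with 1.5 μM ligand (1:1 ligand:DNA), heating at 60 °C/h, data every 0.5 °C, 1 cm cell.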

[21] = system: Quadruplex DNA; assay: Binding affinity to human TA-core of telomeric sequence G-quadruplex DNA assessed as red shift at 500 nanometer at 5 uM in presence of 100 mM KCl by UV-vis spectrophotometric analysis; assay type: nucleic-acid assay; in short: as §2
[22] = system: Quadruplex DNA; assay: Binding affinity to human TA-core of telomeric sequence G-quadruplex DNA assessed as change in melting temperature at 1.5 uM in presence of Na+ by spectrophotometric analysis; assay type: nucleic-acid assay; in short: as §3
[23] = system: Quadruplex DNA; assay: Binding affinity to human TA-core of telomeric sequence G-quadruplex DNA assessed as change in entropy at 100 uM in presence of Na+ by isothermal titration calorimetric method; assay type: nucleic-acid assay; in short: as §1
[24] = Selectivity ratio of binding constant for human TA-core of telomeric sequence G-quadruplex DNA to binding conctant for calf thymus duplex DNA
[25] = system: double-stranded DNA oligonucleotide dsOligo (synthetic); assay: Binding affinity to synthetic duplex DNA oligonucleotide dsOligo assessed as increase in melting temperature at 3 to 4.5 uM in presence of K+ by spectrophotometric analysis
[26] = Binding affinity to 27-mer DNA hairpin (unknown origin) at 100 uM in presence of K+ by isothermal titration calorimetric method
[27] = system: double-stranded DNA oligonucleotide dsOligo (synthetic); assay: Binding affinity to synthetic duplex DNA oligonucleotide dsOligo assessed as change in melting temperature at 1.5 uM in presence of K+ by spectrophotometric analysis
[28] = system: Calf thymus DNA; assay: Binding affinity to calf thymus duplex DNA assessed as hypochromic shift at 500 nanometer at 5 uM in presence of 100 mM KCl by UV-vis spectrophotometric analysis relative to control; assay type: ADME, nucleic-acid assay, Bos taurus; conditions: cattle; in short: as §2
[29] = system: Quadruplex DNA; assay: Binding affinity to human TA-core of telomeric sequence G-quadruplex DNA assessed as hypochromic shift at 500 nanometer at 5 uM in presence of 100 mM KCl by UV-vis spectrophotometric analysis relative to control; assay type: nucleic-acid assay; in short: as §2
[30] = system: Calf thymus DNA; assay: Binding affinity to calf thymus duplex DNA assessed as hyperchromic shift at 550 nanometer at 5 uM in presence of 100 mM KCl by UV-vis spectrophotometric analysis relative to control; assay type: ADME, nucleic-acid assay, Bos taurus; conditions: cattle; in short: as §2
[31] = system: Calf thymus DNA; assay: Binding affinity to calf thymus duplex DNA assessed as change in the intensities of positive band formation at 250 nm up to 10 uM in presence of Na+ by CD spectroscopic method; assay type: ADME, nucleic-acid assay, Bos taurus; conditions: cattle, 0.25 µM

deltaH [1]: -29.9 kJ/mol | deltaH [2]: -28.1 kJ/mol | Activity [3]: Not Active | Activity [4]: 510 nm | Activity [5]: inactive | IC50 [6]: 0.24 µM | Activity [7]: Active | Activity [8]: Active | -TdeltaS [9]: -6.52 kJ/mol | Activity [10]: Not Active | Activity [11]: Not Active | Activity [12]: 55% | Activity [13]: 520 nm | Activity [14]: Active | Activity [15]: Active | Activity [16]: 8 nm | Activity [17]: Not Active | Activity [18]: Not Active | Activity [19]: Not Active | ΔTm [20]: 21 °C | Activity [21]: 13 nm | ΔTm [22]: 14 °C | -TdeltaS [23]: -7.12 kJ/mol | Selectivity ratio [24]: 900 | Activity [25]: Not Active | Activity [26]: inactive | deltaTm [27]: -1 °C | Activity [28]: 50% | Activity [29]: 42% | Activity [30]: 29% | Activity [31]: Not Active
SMILES: O=C1CCCCCC(=O)NCCCN2CCN(CCCN3C(=O)c4ccc5c6ccc7c8c(ccc(c9ccc(c4c59)C3=O)c86)C(=O)N(CCCN3CCN(CCCN1)CC3)C7=O)CC2
